According to ChEMBL document CHEMBL1932969, “Acyl derivatives of boswellic acids as inhibitors of NF-κB and STATs” (Bioorg Med Chem Lett, 2012):

What was measured:
Type in all cases: functional
DU-145 = test: Anticancer activity against human DU145 cells assessed as growth inhibition at 50 uM after 48 hrs by SRB assay; conditions: DU-145, 48 h, read-out: GI
How it was run: (§1)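 Cells exposed to test compounds at 50 µM for 48 h. Read-out is percent growth inhibition, with SEM given. 5-Fluorouracil and adriamycin serve as reference agents.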

HT-29 = test: Anticancer activity against human HT-29 cells assessed as growth inhibition at 50 uM after 48 hrs by SRB assay; conditions: HT-29, 48 h, read-out: GI; how it was run: as §1
COLO 205 = test: Anticancer activity against human COLO205 cells assessed as growth inhibition at 50 uM after 48 hrs by SRB assay; conditions: COLO 205, 48 h, read-out: GI; how it was run: as §1
HEp-2 = test: Anticancer activity against human Hep2 cells assessed as growth inhibition at 50 uM after 48 hrs by SRB assay; conditions: HEp-2, 48 h, read-out: GI; how it was run: as §1
SW-620 = test: Anticancer activity against human SW620 cells assessed as growth inhibition at 50 uM after 48 hrs by SRB assay; conditions: SW-620, 48 h, read-out: GI; how it was run: as §1
PC-3 = test: Anticancer activity against human PC3 cells assessed as growth inhibition at 50 uM after 48 hrs by SRB assay; conditions: PC-3, 48 h, read-out: GI; how it was run: as §1

SMILES | inhibition of growth at 50 µM (DU-145) | inhibition of growth at 50 µM (HT-29) | inhibition of growth at 50 µM (COLO 205) | inhibition of growth at 50 µM (HEp-2) | inhibition of growth at 50 µM (SW-620) | inhibition of growth at 50 µM (PC-3)
COC(=O)[C@@]1(C)[C@H](O)CC[C@@]2(C)[C@H]1CC[C@]1(C)[C@@H]2CC=C2[C@@H]3[C@@H](C)[C@H](C)CC[C@]3(C)CC[C@]21C | 85% | 35% | 43% | 26% | 46% | 54%
C[C@H]1[C@H](C)CC[C@]2(C)CC[C@]3(C)C(=CC(=O)[C@@H]4[C@@]5(C)CC[C@@H](O)[C@](C)(C(=O)O)[C@@H]5CC[C@]43C)[C@H]12 [11-KETO BOSWELLIC ACID] | 95% | 39% | 52% | 35% | 28% | 100%
C[C@H]1[C@H](C)CC[C@]2(C)CC[C@]3(C)C(=CC[C@@H]4[C@@]5(C)CC[C@@H](OC=O)[C@](C)(C(=O)O)[C@@H]5CC[C@]43C)[C@H]12 | 90% | 76% | 90% | 72% | 87% | 95%
C[C@H]1[C@H](C)CC[C@]2(C)CC[C@]3(C)C(=CC[C@@H]4[C@@]5(C)CC[C@H](O)[C@](C)(C(=O)O)[C@@H]5CC[C@]43C)[C@H]12 | 89% | 70% | 81% | 69% | 63% | 72%
C[C@H]1[C@H](C)CC[C@]2(C)CC[C@]3(C)C(=CC(=O)[C@@H]4[C@@]5(C)CC[C@H](OC(=O)CCC(=O)O)[C@](C)(C(=O)O)[C@@H]5CC[C@]43C)[C@H]12 | 83% | 17% | 28% | 19% | 4% | 62%
CC(=O)O[C@@H]1CC[C@@]2(C)[C@@H](CC[C@]3(C)[C@@H]2CC=C2[C@@H]4[C@@H](C)[C@H](C)CC[C@]4(C)CC[C@]23C)[C@@]1(C)C(=O)O | 3% | 93% | 91% | 85% | 93% | 44%
O=c1[nH]cc(F)c(=O)[nH]1 [FLUOROURACIL] | 35% | 41% | 29% | 29% | 44% | 16%
COC(=O)[C@]1(C)[C@@H]2CC[C@]3(C)[C@H](CC=C4[C@@H]5[C@@H](C)[C@H](C)CC[C@]5(C)CC[C@]43C)[C@@]2(C)CC[C@@H]1O | 3% | 5% | 22% | 0% | 9% | 7%
COC(=O)[C@]1(C)[C@@H]2CC[C@]3(C)[C@H](C(=O)C=C4[C@@H]5[C@@H](C)[C@H](C)CC[C@]5(C)CC[C@]43C)[C@@]2(C)CC[C@@H]1O | 4% | 8% | 21% | 0% | 10% | 5%
CC(=O)O[C@H]1CC[C@@]2(C)[C@@H](CC[C@]3(C)[C@@H]2CC=C2[C@@H]4[C@@H](C)[C@H](C)CC[C@]4(C)CC[C@]23C)[C@@]1(C)C(=O)O | 87% | 31% | 32% | 42% | 35% | 56%
CCCC(=O)O[C@H]1CC[C@@]2(C)[C@@H](CC[C@]3(C)[C@@H]2C(=O)C=C2[C@@H]4[C@@H](C)[C@H](C)CC[C@]4(C)CC[C@]23C)[C@@]1(C)C(=O)O | 92% | 62% | 91% | 66% | 79% | 94%
C[C@H]1[C@H](C)CC[C@]2(C)CC[C@]3(C)C(=CC(=O)[C@@H]4[C@@]5(C)CC[C@H](O)[C@](C)(C(=O)O)[C@@H]5CC[C@]43C)[C@H]12 | 84% | 44% | 49% | 51% | 45% | 70%
